Most compounds without a hit are left out; they make up all but 3.1% or so of the library.
Bfl-1 A1 inh – inhibitors of the anti-apoptotic protein A1, read as caspase activation; AID 2462; MEF A1-2A-BIM cells, Caspase-Glo 3/7 luminescence, 3 h; percent of clofoctol response, vehicle zero; caspase activation, % (concentration not given with the values); hit rate 0.066% among 330,000;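 active = over half of replicate activation scores above 10%, or exactly half above 10 with the replicate mean above 10; inconclusive = replicate mean below 10 yet half the replicates above 10; inactive = over half of replicates below 10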
CSC inhib – cancer stem cell inhibition | inhibition, % at 7.5 µM | hit rate 1.1% among 300,000 | cancer stem cell-like cells viability, luminescence | AID 2717; in the data active = inhibition above about 75%; inconclusive = no clear call, values can overlap the other calls; tested in HMLE shEcad cells
H9c2 TAG inh – triacylglycerol accumulation inhibition; H9c2 cells, Nile Red lipid (TAG) fluorescence; cells loaded with 200 µM oleic acid; hit rate 0.66% among 230,000; inhibition, % at 12.5 µM; AID 651582;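 active = pattern-corrected inhibition of lipid staining of at least 50% with the nuclear-stain viability signal not falling by more than 50%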
T cruzi repl – T. cruzi replication inhibition | T. cruzi beta-gal in NIH3T3, luminescence, 90 h | inhibition, % (test concentration not listed) | hit rate 1.4% among 300,000 | AID 1885;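 active = mean inhibition across valid replicates above about 55%, limit read from the data; inconclusive = mean below that limit but half or more replicates reach it; inactive = mean below it, under half of replicates reach it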;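 also: signal also drops with host cell toxicity which is not excluded here; higher percent means less beta-gal luminescence so fewer parasites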
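compound dosing = single 50 nL compound addition per well in DMSO | material = NIH/3T3 host cells with β-galactosidase reporter T. cruzi | input = 5,000 host fibroblasts per well | timing = ≥90 h infection period, 3 h prior cell attachment | read-out basis = percent inhibition of parasite-derived β-gal signal | detection = GalScreen β-gal luminescence, detergent lysis, 60 min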
Calb FLC – C. albicans growth modulation with fluconazole. hit rate 0.57% among 300,000. AID 1979. growth inhibition, % (no concentration beside the values). C. albicans CaCi-2 + fluconazole, Alamar Blue growth, 48 h;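 active = growth inhibition above about 58% in most replicates, limit read from the data, passing the limit was not always enough; inconclusive = exactly half the replicates above a set limit; inactive = most replicates below a set limit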;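 also: all wells also contain fluconazole at 8 µg/ml as a sub-toxic cotreatment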
Beta cell apopt – beta cell apoptosis inhibition. hit rate 0.8% among 300,000. protection from apoptosis, % (concentration not given with the values). INS-1E cytokine-induced death, ATP luminescence, 48 h; percent of positive-control rescue, neutral wells zero;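 active = Every replicate reaches about 75%, or at least half do and their mean reaches it too, limit read from the data; inconclusive = At least half of replicates reach the limit but their mean does not; inactive = Under half of replicates reach the limit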;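 also: higher means more ATP so stronger rescue from cytokine killing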
A number is an active result.

How did O=C(NCc1cccnc1)/C(=C/c1ccc(-c2cccc(Cl)c2)o1)S(=O)(=O)c1ccccc1 do in these assays?
Bfl-1 A1 inh: inactive; CSC inhib: 100; H9c2 TAG inh: inactive; T cruzi repl: inactive; Calb FLC: inactive; Beta cell apopt: 112

What do the screens show for `CN1Cc2c(N3CCOCC3)nc3sc(C(=O)c4ccc(Br)cc4)c(N)c3c2CC1(C)C`?
Bfl-1 A1 inh: inactive; CSC inhib: 101.7; H9c2 TAG inh: 68.2; T cruzi repl: inactive; Calb FLC: inactive; Beta cell apopt: inactive

How did CN(C)CCCSc1nc2ccccc2s1 do in these assays?
Bfl-1 A1 inh: inactive; CSC inhib: inactive; T cruzi repl: 70.9; Calb FLC: inactive; Beta cell apopt: inactive

How did CN1CCN(CC(C)(C)NS(=O)(=O)c2ccc(Cl)cc2)CC1 do in these assays?
Bfl-1 A1 inh: inactive; CSC inhib: inactive; T cruzi repl: 70; Calb FLC: inactive; Beta cell apopt: inactive

Results for O=C(CCl)Nc1cccc(Oc2ccccc2)c1 ?
Bfl-1 A1 inh: inactive; CSC inhib: inactive; H9c2 TAG inh: inactive; T cruzi repl: 56; Calb FLC: inactive; Beta cell apopt: inactive

Results for COc1ccccc1CNC(=O)CN1C(=O)N(C)C2(CCCCC2)C1=O ?
Bfl-1 A1 inh: inactive; CSC inhib: inactive; H9c2 TAG inh: inactive; Beta cell apopt: inactive

What do the screens show for `COc1ccc2nc(NN=C(C)c3ccccn3)cc(C)c2c1`?
H9c2 TAG inh: 67.2

How did O=C(Nc1ccc2c(c1)OCO2)c1cc(C2CC2)on1 do in these assays?
Bfl-1 A1 inh: inactive; CSC inhib: 98; H9c2 TAG inh: inactive; T cruzi repl: inactive; Calb FLC: inactive; Beta cell apopt: inactive

Results for NCCCCC(N)c1cn([C@@H](CCC(=O)O)C(=O)N2CCNCC2)nn1 (stereo not given in full) ?
Bfl-1 A1 inh: inactive; CSC inhib: inactive; H9c2 TAG inh: inactive; Beta cell apopt: inactive

How did O=C(COC(=O)c1ccc(N2CCOCC2)c([N+](=O)[O-])c1)Nc1ccc2c(c1)OCO2 do in these assays?
Bfl-1 A1 inh: inactive; CSC inhib: inactive; T cruzi repl: inactive; Calb FLC: inactive; Beta cell apopt: inactive

Results for COc1ccc(C2CC(c3ccccc3)=NN2C(=O)COC(=O)c2nc3nc(C)cc(C)n3n2)cc1 (stereo not given) ?
Bfl-1 A1 inh: inactive; CSC inhib: inactive; H9c2 TAG inh: inactive; T cruzi repl: 70; Calb FLC: inactive; Beta cell apopt: inactive

What do the screens show for `O=C(NCc1ccccc1)c1sc(=S)n2c1[nH]c(=O)c1ccccc12`?
Bfl-1 A1 inh: inactive; CSC inhib: inactive; H9c2 TAG inh: inactive; T cruzi repl: inactive; Calb FLC: 87; Beta cell apopt: inactive

Results for c1ccc(CCn2nnnc2C(c2cccnc2)N2CCN(c3ccccc3)CC2)cc1 (stereo not given) ?
Bfl-1 A1 inh: inactive; CSC inhib: inactive; T cruzi repl: 74; Calb FLC: inactive; Beta cell apopt: inactive

Results for COc1cccc(CN=c2c([N+](=O)[O-])nn(-c3ccccc3C)n2O)c1 ?
Bfl-1 A1 inh: inactive; CSC inhib: inactive; H9c2 TAG inh: inactive; T cruzi repl: inactive; Calb FLC: inactive; Beta cell apopt: inactive

How did O=C1Nc2ccccc2/C1=C\C(=O)c1ccccc1 do in these assays?
Bfl-1 A1 inh: inactive; CSC inhib: inactive; T cruzi repl: inactive; Calb FLC: inactive; Beta cell apopt: inactive

What do the screens show for `Clc1cccc(CN2CCc3c([nH]c4ccccc34)C2)c1Cl`?
Bfl-1 A1 inh: inactive; CSC inhib: 111.1; T cruzi repl: inactive; Calb FLC: inactive; Beta cell apopt: inactive

What do the screens show for `COc1ccc(CNC(=O)C2CSC(=O)C2)cc1` (stereo not given)?
Bfl-1 A1 inh: inactive; CSC inhib: inactive; H9c2 TAG inh: inactive; T cruzi repl: 56; Calb FLC: inactive; Beta cell apopt: inactive

Results for COc1ccc(C(=O)NCCCOC(C)C)cc1OC1CCN(C(C)=O)CC1 ?
Bfl-1 A1 inh: inactive; CSC inhib: inactive; T cruzi repl: inactive; Calb FLC: inactive; Beta cell apopt: inactive

How did CCn1c(NC(C)=O)c(-c2ccccc2Cl)c(=O)c2ccccc21 do in these assays?
Bfl-1 A1 inh: inactive; CSC inhib: inactive; T cruzi repl: inactive; Calb FLC: inactive; Beta cell apopt: inactive

What do the screens show for `Oc1ccc(-c2n[nH]c(C(F)(F)F)c2-c2ccccc2)c(O)c1`?
Bfl-1 A1 inh: inactive; CSC inhib: inactive; T cruzi repl: inactive; Calb FLC: inactive; Beta cell apopt: 105.1

Results for O=C(c1ccc(CSc2ccccc2)cc1)N1CCN(c2ccccc2)CC1 ?
Bfl-1 A1 inh: inactive; CSC inhib: active; H9c2 TAG inh: inactive; T cruzi repl: inactive; Calb FLC: inactive; Beta cell apopt: inactive
